High-throughput results (PubChem BioAssay)
KCNQ1 block – inhibitors of human KCNQ1 channel, primary screen, cell-based, thallium flux, high-throughput; Potassium voltage-gated channel subfamily KQT member 1 (Homo sapiens), P51787; CHO-K1 KCNQ1, FluxOR thallium flux fluorescence; stronger effect = higher value; B-score at 10 µM; hit rate 1.3% among 310,000; AID 2642, 2010;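 active means compounds whose thallium flux B-score, printed positive for inhibition, exceeds three library SD while starting fluorescence stays within three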;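 further: channel opened by potassium depolarization with thallium stimulus after 20 min compound exposure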
Target sequence (P51787 whole entry, looked up): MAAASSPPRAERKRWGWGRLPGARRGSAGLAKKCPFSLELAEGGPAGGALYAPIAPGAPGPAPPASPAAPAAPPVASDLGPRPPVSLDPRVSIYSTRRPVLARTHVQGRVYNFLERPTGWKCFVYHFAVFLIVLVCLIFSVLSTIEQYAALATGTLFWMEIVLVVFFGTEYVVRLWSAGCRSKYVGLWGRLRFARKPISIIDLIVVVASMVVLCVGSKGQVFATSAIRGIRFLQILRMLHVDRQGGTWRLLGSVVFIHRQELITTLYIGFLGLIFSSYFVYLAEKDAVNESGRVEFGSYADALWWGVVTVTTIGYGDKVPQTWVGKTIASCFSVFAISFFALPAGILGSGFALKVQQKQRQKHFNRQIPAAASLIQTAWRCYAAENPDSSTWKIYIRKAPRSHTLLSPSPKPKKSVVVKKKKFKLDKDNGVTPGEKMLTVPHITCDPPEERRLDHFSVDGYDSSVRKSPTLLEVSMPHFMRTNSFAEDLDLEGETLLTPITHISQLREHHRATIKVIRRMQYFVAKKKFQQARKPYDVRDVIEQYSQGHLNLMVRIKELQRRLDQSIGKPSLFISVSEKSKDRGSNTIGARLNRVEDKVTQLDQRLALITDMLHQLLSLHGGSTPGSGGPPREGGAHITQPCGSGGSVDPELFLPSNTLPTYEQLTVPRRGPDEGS
hERG rescue – hERG rescue from dofetilide block, primary screen, cell-based, CHO-hERG, FluxOR thallium flux, dofetilide IC70 | Voltage-gated inwardly rectifying potassium channel KCNH2 (Homo sapiens), Q12809 | dofetilide IC70 present | activation (rescue from dofetilide block), less the hit threshold, % at 10 µM | hit rate 0.51% among 310,000 | AID 1511, 2009;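 active means activation above the mean of controls blocked by dofetilide plus 5 SD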;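 further: thallium influx through hERG after potassium depolarization seen as dye fluorescence rise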
KCNK3 inh – human KCNK3 channel inhibitors, primary screen, CHO cells, FluxOR thallium flux, B-score | Potassium channel subfamily K member 3 (Homo sapiens), O14649 | FluxOR fluorescence; stronger effect = lower value | B-score at 10 µM | hit rate 0.84% among 340,000;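 active means B-score under library mean minus 4 SD, starting fluorescence ratio at most library mean plus 5 SD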;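 further: more negative B-score means stronger inhibition of thallium flux through KCNK3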
KCNQ1 act – potentiators or activators of KCNQ1 channel, primary screen, cell-based, thallium flux, high-throughput; CHO-K1 KCNQ1, thallium flux FluxOR fluorescence; stronger effect = higher value; B-score at 10 µM; hit rate 0.35% among 310,000; AID 2648, 2010;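 active means fluorescence ratio B-score, a plate-corrected score, at least three library SD, with initial intensity B-score within 5 SD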
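Medium – assay buffer, equal DMSO in all wells · Material – CHO-K1 cell line with stable KCNQ1 potassium channel expression · Signal – kinetic FluxOR thallium fluorescence, 10-s 1-Hz baseline, 110-s post-stimulus read · Compound – single concentration per compound, DMSO matched to controls · Schedule – 37 °C overnight plating, 90-min dark dye load, 20-min compound pretreatment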
KCNK9 inh – KCNK9 potassium channel inhibitors, primary screen, HEK293 cells, thallium flux; Potassium channel subfamily K member 9 (Homo sapiens), Q9NPC2; FluxOR thallium flux fluorescence; stronger effect = lower value; B-score at 10 µM; hit rate 1.2% among 310,000;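 active means ratio B-score over 3 SD below the library mean, with starting fluorescence within 5 SD of its mean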;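 further: negative B-score means less thallium flux so channel inhibition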
An asterisk follows results filed as active; i = inactive; · = no result shown. Shown are actives, neighbours in structure and some others; about 3.1% of the full set was active somewhere.

SMILES | KCNQ1 block | hERG rescue | KCNK3 inh | KCNQ1 act | KCNK9 inh
CN1/C(=C\C=N\NC(=O)c2ccccc2Br)C(C)(C)c2ccccc21 | 9* | -24.8 | i | i | i
COc1ccc(CCNc2oc(COc3ccccc3)nc2C#N)cc1 | i | -14.0 | i | i | i
Cc1ccc(C)c(Cc2c(C)nc3c(C(=O)NCc4ccc5c(c4)OCO5)cnn3c2C)c1 | i | -9.8 | · | i | -7.79*
CCOCCCn1c(SCC(=O)Nc2cc(C(C)(C)C)nn2-c2ccccc2)nc2ccccc2c1=O | i | -6.5 | i | i | -7.26*
CSc1nnc(-c2ccc(C(F)(F)F)nc2C)o1 | i | -8.5 | i | i | i
CCCCC(CC)C(=O)Nc1ccc(Nc2ccccc2)cc1 (configuration not stated) | i | -0.1 | i | i | -6.72*
COC(=O)c1cc(NC(=O)c2cccc(C(F)(F)F)c2)c(=O)oc1C | i | -6.2 | i | i | i
O=C(NC(=S)NNC(=O)[C@H]1C[C@@H]1c1ccccc1)c1ccc(F)cc1 | 6* | -23.4 | i | i | i
COc1ccc(-c2csc(NC(=O)C3=NN(c4ccccc4)C(=O)CC3)n2)cc1 | i | -11.0 | i | 105* | i
N#Cc1nc(Cc2ccccc2)oc1N1CCN(c2ccccc2)CC1 | i | -12.3 | i | i | -6.96*
O=C1COc2ccc(C(=O)COC(=O)c3ccc(F)cc3Cl)cc2N1 | · | · | i | · | ·
CN(C(=O)CCNC(=O)Cn1cnc2ccccc2c1=O)c1ccc(Br)cc1 | i | -3.1 | i | i | i
Cn1cccc1/C=N/n1c(-c2ccc(Cl)cc2Cl)n[nH]c1=S | i | -4.9 | i | 8* | i
Fc1ccc(-c2nc3cnccn3c2NC2CCCC2)cc1 | i | -15.3 | i | i | i
O=C(NCc1ccc2c(c1)OCO2)c1ccc(CSCc2cccc(Cl)c2)o1 | i | -13.7 | i | i | -7.49*
CC1CCCN(c2ccc(C(=O)Nc3ccc4c(c3)OCO4)cc2[N+](=O)[O-])C1 (configuration not stated) | 6* | -6.8 | i | i | i
S=C1NC[C@H](c2ccccc2)N1CCCCC1CCCCC1 | i | -7.5 | i | i | i
Cc1cccc(N/C(N)=N/c2nc(C)cc(=O)[nH]2)c1 | i | 5.7* | i | i | i
Cc1ccc(OCc2cccc(S(=O)(=O)N(C)C)c2)c([N+](=O)[O-])n1 | i | -6.9 | i | i | i
O=C(c1cc(-c2ccccc2Cl)nc2ccccc12)N1CCN(c2ccccc2O)CC1 | 6* | -25.6 | i | i | i
C=CCC[C@H](Cc1ccc(F)cc1)C(=O)OC[C@@H](NC(=O)[C@@H](CC=C)CC(=O)N(CCO)Cc1ccccc1)C(C)(C)C | · | · | i | · | ·
CCOc1ccccc1NC(=O)C(=O)CC(=O)c1cccc(OC)c1 | i | 12.0* | i | 16* | i
O=C(NC(=S)Nc1cc([N+](=O)[O-])ccc1O)c1ccc2c(c1)OCO2 | 6* | -11.6 | i | i | i
Cc1cc(S(=O)(=O)Nc2ccc(C(=O)NCC(C)(C)N3CCOCC3)cc2)ccc1F | i | -9.9 | i | i | i
COc1ccc(C(=O)/C(C#N)=N/Nc2ccccc2[N+](=O)[O-])cc1 | i | -4.1 | i | i | i
SMILES | KCNQ1 block | hERG rescue | KCNK3 inh | KCNQ1 act | KCNK9 inh
CC(C)c1ccc(C2C3=C(CC(C)(C)CC3=O)NC3=C2C(=O)c2ccccc23)cc1 (configuration not stated) | 11* | -6.6 | i | i | i
COc1ccc2ccccc2c1C1CC(=O)N2CN(C)CSC2=C1C#N (configuration not stated) | 6* | -17.4 | i | i | i
O=C(Cc1ccccc1)NC1CCN(S(=O)(=O)c2ccc(C(=O)O)cc2)CC1 | i | 6.1* | i | i | i
Cc1cccc(OCC(=O)Nc2ccc(S(=O)(=O)N3CCCC3)cc2)c1 | i | -13.9 | i | i | i
CS(=O)(=O)N(CC(=O)N1CCc2ccccc2C1)c1cccc(F)c1 | i | 11.4* | i | i | i
COc1ccc(/C=C2\SC(=O)N(CC(=O)NCCCn3ccnc3)C2=O)cc1 | 7* | -7.3 | i | i | i
CCOC(=O)N1CCN(c2c(NC3CCN(Cc4ccccc4)CC3)c(=O)c2=O)CC1 | i | -4.8 | i | i | i
COc1ccccc1N(CC(=O)N/N=C/c1ccc(OCC(=O)NCc2ccco2)cc1)S(=O)(=O)c1ccc(C)cc1 | i | -11.5 | i | i | i
Cc1ccc(Cn2c(O)c(N=NC(=S)Nc3ccccc3F)c3ccccc32)cc1 | i | 17.8* | i | i | i
Oc1cccc(Nc2nc(NCC3CCCO3)c3ccccc3n2)c1 (configuration not stated) | 9* | -37.7 | i | i | i
CCCCCn1c2c(c(=N)c3ccccc31)CCC2 | i | -25.4 | i | i | i
CCCCOc1ccccc1NC(=O)c1ccco1 | i | -6.0 | i | i | i
Cc1cccc(-n2ncc3c(N4CC(C)CC(C)C4)ncnc32)c1 (configuration not stated) | i | -9.4 | i | i | -7.15*
COc1cc(/C=C2/SC(=S)N(Cc3ccccc3)C2=O)cc(Cl)c1O | i | -10.7 | i | i | i
COc1ccc2nc(SCC(=O)NCC(F)(F)F)[nH]c2c1 | i | 5.2* | i | i | i
COc1ccc(-c2oc3cccnc3c2C#CC2(O)CCCCC2)cc1 | 6* | -4.8 | i | i | i
CCCCCn1c(=O)[nH]c2cc(C(=O)NCCc3ccc(OC)c(OC)c3)ccc2c1=O | i | -14.2 | i | i | i
O=C(COC(=O)c1ccc(F)c(S(=O)(=O)N2CCOCC2)c1)NCCc1ccccc1 | i | -14.0 | i | i | i
COc1cccc(OCCCOc2ccc([N+](=O)[O-])cc2Cl)c1 | i | -6.0 | i | i | i
COc1ccccc1Nc1cc(C(=O)N2CCc3ccccc3C2)c2ccccc2n1 | i | -15.7 | · | i | i
Oc1ccc(/C=N/N(c2ccccc2)c2ccccc2)c(O)c1O | i | -37.4 | i | i | i
O=C(NCc1cccs1)c1ccc(Cl)c(S(=O)(=O)N2CCCC2)c1 | i | -7.7 | i | i | i
O=C(CNc1cccc([N+](=O)[O-])c1)N/N=C/c1ccc(F)cc1 | i | 9.9* | i | i | i
COc1ccc(-c2noc(C3CCCN(S(=O)(=O)c4ccc(C)c(Cl)c4)C3)n2)cc1OC (configuration not stated) | i | -15.0 | i | i | i
O=C1CCC(=O)N1OCCOc1ccc(Cl)c2ccccc12 | 6* | -14.4 | i | i | i
